In ChEMBL document CHEMBL1782013, “Discovery of Potent and Selective Inhibitors of Calcium-Dependent Protein Kinase 1 (CDPK1) from C. parvum and T. gondii” (ACS Med Chem Lett, 2010):
Calls of active or inactive are those of the source. The rule behind the calls is not given here.

Experiments:
SF-539 = assay: Cytotoxicity against human SF539 cells up to 10 uM after 48 to 72 hrs by alamar blue assay; type: cell-based
HL-60 = assay: Cytotoxicity against human HL60 cells up to 10 uM after 48 to 72 hrs by alamar blue assay; type: cell-based
Cryptosporidium parvum [1] = assay: Antiparasitic activity against Cryptosporidium parvum sporozoites infected in human HCT8 cells assessed as reduction of parasites level treated immediately after infection measured after 24 hrs; type: functional, organism-based; details: HCT-8
Method in brief: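 Human intestinal HCT-8 cells were infected with C. parvum sporozoites, one sporozoite per host cell. Inhibitor was added at varying concentrations at the time of infection. Parasites present were counted 24 h after infection.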

Cryptosporidium parvum [2] = assay: Antiparasitic activity against Cryptosporidium parvum sporozoites infected in human HCT8 cells assessed as reduction of parasites level treated 1 hr after infection measured after 24 hrs; type: functional, organism-based; details: HCT-8
Method in brief: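 HCT-8 human intestinal cells infected with C. parvum sporozoites at a 1:1 ratio of HCT-8 cells to sporozoites. Cultures were exposed to a range of inhibitor concentrations starting 1 h after infection. Parasite numbers were counted after 24 h of infection.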

[3] = Cytotoxicity against human CRL8155 cells up to 10 uM after 48 to 72 hrs by alamar blue assay; type: cell-based
HCC 2998 = assay: Cytotoxicity against human HCC2998 cells up to 10 uM after 48 to 72 hrs by alamar blue assay; type: cell-based
[4] = target: T1, Calmodulin-domain protein kinase 1 (Toxoplasma gondii, UniProt Q9BJF5); type: cell-free, Plasma
T1 sequence (Q9BJF5 whole entry): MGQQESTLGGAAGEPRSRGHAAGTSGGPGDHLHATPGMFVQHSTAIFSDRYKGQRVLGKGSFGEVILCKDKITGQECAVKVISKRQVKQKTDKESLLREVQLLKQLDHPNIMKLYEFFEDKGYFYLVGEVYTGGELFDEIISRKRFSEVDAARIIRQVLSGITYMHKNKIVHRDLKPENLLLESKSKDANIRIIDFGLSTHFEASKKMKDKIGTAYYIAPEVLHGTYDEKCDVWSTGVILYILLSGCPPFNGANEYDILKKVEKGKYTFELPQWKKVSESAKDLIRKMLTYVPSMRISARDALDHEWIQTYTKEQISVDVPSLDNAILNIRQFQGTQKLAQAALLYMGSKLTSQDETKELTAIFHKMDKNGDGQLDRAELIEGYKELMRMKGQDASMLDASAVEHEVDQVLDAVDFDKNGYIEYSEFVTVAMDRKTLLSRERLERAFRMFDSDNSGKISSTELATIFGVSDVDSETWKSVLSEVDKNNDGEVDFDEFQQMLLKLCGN

Toxoplasma gondii = assay: Antiparasitic activity against Toxoplasma gondii infected in human fibroblasts assessed as reduction of parasite invasion; type: functional, organism-based

Q: For CC(C)(C)n1nc(-c2cccc3ccccc23)c2c(N)ncnc21, which Activity (SF-539) is on record?
A: The Activity was “Non-toxic”.

Q: What about the Activity (HL-60) of the same molecule?
A: The Activity was “Non-toxic”.

Q: What about the Activity (Cryptosporidium parvum [1]) of the same molecule?
A: The Activity was “Dose-dependent effect”.

Q: And the Activity (Cryptosporidium parvum [2])?
A: Its Activity is “Dose-dependent effect”.

Q: And the Activity [3]?
A: The Activity was “Non-toxic”.

Q: And the Activity (HCC 2998)?
A: Its Activity is “Non-toxic”.

Q: Which results are given for CC(C)c1cccc(-c2nn(C(C)C)c3ncnc(N)c23)c1?
A: Activity (SF-539): Non-toxic; Activity (HL-60): Non-toxic; Activity [3]: Non-toxic; Activity (HCC 2998): Non-toxic

Q: For CC(C)n1nc(-c2ccc3ccccc3c2)c2c(N)ncnc21, which Activity (SF-539) is on record?
A: Its Activity is “Non-toxic”.

Q: And the Activity (HL-60)?
A: The Activity was “Non-toxic”.

Q: And the Activity [3]?
A: Its Activity is “Non-toxic”.

Q: And the Activity (HCC 2998)?
A: Its Activity is “Non-toxic”.

Q: With CS(=O)(=O)N1CCC(n2nc(Cc3cccc4ccccc34)c3c(N)ncnc32)CC1 as the molecule, how does the Activity (SF-539) read?
A: Its Activity is “Non-toxic”.

Q: And the Activity (HL-60)?
A: The Activity was “Non-toxic”.

Q: And the Activity [3]?
A: Its Activity is “Non-toxic”.

Q: What about the Activity (HCC 2998) of the same molecule?
A: Its Activity is “Non-toxic”.

Q: Which results are given for CC(C)n1nc(-c2ccc(Cl)c(Cl)c2)c2c(N)ncnc21?
A: Activity (SF-539): Non-toxic; Activity (HL-60): Non-toxic; Activity [3]: Non-toxic; Activity (HCC 2998): Non-toxic

Q: Which Activity (SF-539) does the source give for COc1ccc2cc(-c3nn(C(C)C)c4ncnc(N)c34)ccc2c1 here?
A: Its Activity is “Non-toxic”.

Q: What about the Activity (HL-60) of the same molecule?
A: The Activity was “Non-toxic”.

Q: What about the Activity [3] of the same molecule?
A: The Activity was “Non-toxic”.

Q: And the Activity (HCC 2998)?
A: Its Activity is “Non-toxic”.

Q: For CC(C)(C)n1nc(Cc2cccc3ccccc23)c2c(N)ncnc21, which Activity (SF-539) is on record?
A: The Activity was “Non-toxic”.

Q: And the Activity (HL-60)?
A: Its Activity is “Non-toxic”.

Q: And the Activity [3]?
A: Its Activity is “Non-toxic”.

Q: What about the Activity (HCC 2998) of the same molecule?
A: Its Activity is “Non-toxic”.

Q: With CC(C)n1nc(-c2ccc3c(c2)sc2ccccc23)c2c(N)ncnc21 as the molecule, how does the IC50 [4] read?
A: Its IC50 is greater than 3 µM.

Q: With CC(C)n1nc(-c2cnc3ccccc3c2)c2c(N)ncnc21 as the molecule, how does the Activity (SF-539) read?
A: Its Activity is “Non-toxic”.

Q: What about the Activity (HL-60) of the same molecule?
A: The Activity was “Non-toxic”.

Q: What about the Activity [3] of the same molecule?
A: The Activity was “Non-toxic”.

Q: And the Activity (HCC 2998)?
A: The Activity was “Non-toxic”.

Q: What does the source list for CCN1CCC(n2nc(Cc3cccc4ccccc34)c3c(N)ncnc32)CC1?
A: Activity (SF-539): Non-toxic; Activity (HL-60): Non-toxic; Activity [3]: Non-toxic; Activity (HCC 2998): Non-toxic

Q: Which Activity (SF-539) does the source give for CC(C)n1nc(Cc2cccc3ccccc23)c2c(N)ncnc21 here?
A: The Activity was “Non-toxic”.

Q: And the Activity (HL-60)?
A: The Activity was “Non-toxic”.

Q: What about the Activity (Toxoplasma gondii) of the same molecule?
A: Its Activity is “Active”.

Q: What about the Activity (Cryptosporidium parvum [1]) of the same molecule?
A: Its Activity is “Dose-dependent effect”.

Q: And the Activity (Cryptosporidium parvum [2])?
A: The Activity was “Dose-dependent effect”.

Q: And the Activity [3]?
A: Its Activity is “Non-toxic”.

Q: What about the Activity (HCC 2998) of the same molecule?
A: The Activity was “Non-toxic”.

Q: With CCOc1ccc2cc(-c3nn(C(C)C)c4ncnc(N)c34)ccc2c1 as the molecule, how does the Activity (SF-539) read?
A: Its Activity is “Non-toxic”.

Q: What about the Activity (HL-60) of the same molecule?
A: The Activity was “Non-toxic”.

Q: What about the Activity [3] of the same molecule?
A: The Activity was “Non-toxic”.

Q: And the Activity (HCC 2998)?
A: Its Activity is “Non-toxic”.

Q: With Nc1ncnc2c1c(Cc1cccc3ccccc13)nn2CC1CCNCC1 as the molecule, how does the Activity (SF-539) read?
A: Its Activity is “Non-toxic”.

Q: And the Activity (HL-60)?
A: The Activity was “Non-toxic”.

Q: What about the Activity [3] of the same molecule?
A: Its Activity is “Non-toxic”.

Q: What about the Activity (HCC 2998) of the same molecule?
A: The Activity was “Non-toxic”.

Q: For CC(C)(C)n1nc(-c2ccc3ccccc3c2)c2c(N)ncnc21, which Activity (SF-539) is on record?
A: Its Activity is “Non-toxic”.

Q: And the Activity (HL-60)?
A: The Activity was “Non-toxic”.

Q: What about the Activity (Toxoplasma gondii) of the same molecule?
A: The Activity was “Active”.

Q: What about the Activity (Cryptosporidium parvum [1]) of the same molecule?
A: Its Activity is “Dose-dependent effect”.

Q: And the Activity (Cryptosporidium parvum [2])?
A: Its Activity is “Dose-dependent effect”.

Q: What about the Activity [3] of the same molecule?
A: Its Activity is “Non-toxic”.

Q: What about the Activity (HCC 2998) of the same molecule?
A: The Activity was “Non-toxic”.

Q: Which Activity (SF-539) does the source give for CCN1CCC(Cn2nc(Cc3cccc4ccccc34)c3c(N)ncnc32)CC1 here?
A: Its Activity is “Non-toxic”.

Q: What about the Activity (HL-60) of the same molecule?
A: The Activity was “Non-toxic”.

Q: And the Activity [3]?
A: Its Activity is “Non-toxic”.

Q: And the Activity (HCC 2998)?
A: Its Activity is “Non-toxic”.

Q: Which Activity (SF-539) does the source give for CCN1CCC(CCn2nc(Cc3cccc4ccccc34)c3c(N)ncnc32)CC1 here?
A: The Activity was “Non-toxic”.

Q: And the Activity (HL-60)?
A: Its Activity is “Non-toxic”.

Q: And the Activity [3]?
A: The Activity was “Non-toxic”.

Q: And the Activity (HCC 2998)?
A: Its Activity is “Non-toxic”.
